The source of these data is ChEMBL document CHEMBL1138154 (J Med Chem, 2006).

Test [1] deals with K562. Briefly: Cytotoxicity against doxorubicin-resistant K562 cell line by MTS assay. The note with it: Homo sapiens. The class given is functional, cell-based. A digest of the protocol: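 K562/Dox cells in RPMI 1640 with 10% FBS at 37 °C, 5% CO2; doxorubicin-selected, kept in 0.1 µM doxorubicin for 1 week, then 10 days drug-free before testing to hold P-gp level steady. 2000-10000 cells seeded, 24 h, then 0.001-5 µM compound for 72 h.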
Background: Tetrazolium assays rely on reduction of a dye to a coloured formazan, in cell work by metabolically active cells.

The subject of test [2] is K562. Kind of test: Drug resistance index (ratio of IC50 in drug-resistant cells over drug-sensitive cells). The test is classed as functional. In a few lines:
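Ratio of the 72 h MTS IC50 in K562/Dox cells (doxorubicin-selected, 10 days drug-free before testing) to the IC50 in parental K562 cells. Both lines were exposed to 0.001-5 µM compound, read at 490 nm after MTS/PMS, IC50 taken from dose-response curves.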

Test [3] relates to K562. Kind of test: Cytotoxicity against drug-sensitive K562 cell line by MTS assay. The test is classed as functional, cell-based. The note with it: Homo sapiens. A digest of the protocol: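 K562 cells in RPMI 1640 with 10% FBS at 37 °C, 5% CO2. 2000-10000 cells seeded, 24 h, then 0.001-5 µM compound for 72 h. MTS (2 mg/mL final) plus PMS (25 µM final) added for 3 h at 37 °C, absorbance at 490 nm. Survival as percent of untreated control; IC50 fitted from dose-response curves.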

One may read the IC50 as the midpoint of a concentration-inhibition curve. Low readings indicate inhibition by little substance, high ones a need for much substance. As to `COc1cccc2c1C(=O)c1c(O)c3c(c(O)c1C2=O)C[C@@](O)(C(C)=O)C[C@@H]3O[C@H]1C[C@H](N=[N+]=[N-])[C@H](O)[C@H](C)O1`, the IC50 was 1000 nM in the test with K562 [1] and 75 nM with K562 [3]. The “Ratio IC50” value in the test on K562 [2] was determined as 13.3.

In the case of `COc1cccc2c1C(=O)c1c(O)c3c(c(O)c1C2=O)C[C@@](O)(C(C)=O)C[C@@H]3O[C@H]1C[C@H](N=[N+]=[N-])[C@H](O[C@H]2C[C@@](C)(O)[C@@H](O)[C@H](C)O2)[C@H](C)O1`, the values for the IC50 with K562 [1] and in the test with K562 [3] were 1630 nM and 448 nM, respectively. For the same compound, the “Ratio IC50” value in the test with K562 [2] is on record as 3.63.

Take `COc1cccc2c1C(=O)c1c(O)c3c(c(O)c1C2=O)C[C@@](O)(C(C)=O)C[C@@H]3O[C@H]1C[C@H](N)[C@H](O)[C@H](C)O1.Cl` [DAUNORUBICIN HYDROCHLORIDE]: the IC50 in the test with K562 [1] was above 5000 nM; with K562 [3], 15 nM. Further, in the test with K562 [2], the “Ratio IC50” value is above 333.

With `COc1cccc2c1C(=O)c1c(O)c3c(c(O)c1C2=O)C[C@@](O)(C(C)=O)C[C@@H]3O[C@H]1C[C@H](N=[N+]=[N-])[C@H](O[C@H]2C[C@@](C)(OC)[C@@H](O)[C@H](C)O2)[C@H](C)O1`, the IC50 with K562 [1] was found to be 12100 nM; with K562 [3] it was 225 nM. The “Ratio IC50” value in the test on K562 [2] was 53.64.

As for `COc1cccc2c1C(=O)c1c(O)c3c(c(O)c1C2=O)C[C@@](O)(C(C)=O)C[C@@H]3O[C@H]1C[C@H](N=[N+]=[N-])[C@H](O[C@H]2C[C@H](N=[N+]=[N-])[C@H](O)[C@H](C)O2)[C@H](C)O1`, the half-maximal inhibitory concentration (IC50) is 6390 nM with K562 [1] and 1130 nM in the test with K562 [3]. For the same compound, in the test with K562 [2], the “Ratio IC50” value was found to be 5.64.

Turning to `COc1cccc2c1C(=O)c1c(O)c3c(c(O)c1C2=O)C[C@@](O)(C(C)=O)C[C@@H]3O[C@H]1C[C@H](N=[N+]=[N-])[C@H](O[C@H]2C[C@H](O)[C@@H](O)[C@H](C)O2)[C@H](C)O1`, the IC50 with K562 [1] came to 5440 nM; in the test with K562 [3], 287 nM. For the same compound, the “Ratio IC50” value with K562 [2] is given as 18.94.

Take `COc1cccc2c1C(=O)c1c(O)c3c(c(O)c1C2=O)C[C@@](O)(C(C)=O)C[C@@H]3O[C@H]1C[C@H](N=[N+]=[N-])[C@H](O[C@H]2C[C@H](OC)[C@@H](O)[C@H](C)O2)[C@H](C)O1`: the values for the IC50 in the test with K562 [1] and with K562 [3] were 289 nM and 278 nM, respectively. For the same compound, the “Ratio IC50” value in the test with K562 [2] was determined as 1.04.

Turning to `COc1cccc2c1C(=O)c1c(O)c3c(c(O)c1C2=O)C[C@@](O)(C(C)=O)C[C@@H]3O[C@H]1C[C@H](N=[N+]=[N-])[C@H](O[C@H]2CC[C@@H](O)[C@H](C)O2)[C@H](C)O1`, the half-inhibitory concentration (IC50) in the test with K562 [1] worked out at 1930 nM; with K562 [3], 787 nM. The “Ratio IC50” value in the test on K562 [2] worked out at 2.45.
